Most compounds without a hit are left out; they make up all but 2% or so of the library.
GSTO1 inh: inhibitors of recombinant GSTO1, primary screen, counter-screen for RBBP9 inhibitor project, biochemical, fluorescence polarization; Glutathione S-transferase omega-1 (Homo sapiens), P78417; activity-based probe fluorescence polarization; inhibition, % at 5.96 µM; hit rate 1.1% among 300,000;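 active = inhibition above the campaign mean inhibition plus 3 SD, cut at about 35% in these data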;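 note: 0% = GSTO1-1 with DMSO and 100% = wells lacking GSTO1-1 enzyme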
PAD4 inh: human PAD4 inhibitors, primary screen, biochemical, fluorescence polarization, 1536-well format. Protein-arginine deiminase type-4 (Homo sapiens), Q9UM07. inhibition, % at 6.36 µM. hit rate 0.41% among 330,000. AID 485272, 2010. recombinant PAD4, RCA probe fluorescence polarization;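 active = percent inhibition above a cutoff equal to the mean of all tested compounds plus 3 SD, cut at about 15% in these data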;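 note: 0% = PAD4 with RCA probe and DMSO and 100% = probe without PAD4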
UCH37 DUB inh: inhibitors of human UCH37 deubiquitinase, primary screen, biochemical, Ub-AMC cleavage, fluorescence | hit rate 0.33% among 330,000 | inhibition, % (concentration not given with the values) | purified proteasome/UCH37 | Ubiquitin carboxyl-terminal hydrolase isozyme L5 (Homo sapiens), Q9Y5K5;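 active = mean inhibition over replicate wells above about 20%, limit read from the data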;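 note: 0% = compound-free wells with enzyme and 100% = wells lacking proteasome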
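system = Proteasome-associated human UCH37 deubiquitinase | amount = 0.15 nM proteasome as dispensed | medium = pH 7.4 Tris-HCl (50 mM) with ovalbumin, ATP-MgCl2, DTT | incubation = 30 min preincubation with enzyme, 25 min cleavage at room temperature | detection = AMC fluorescence 355/460 nm | read-out basis = percent inhibition | controls = no-proteasome and no-compound wells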
Apaf1 inhib: inhibitors of human Apaf-1 apoptosome, primary screen, biochemical, DEVD-Rh110 fluorescence, uHTS | reconstituted apoptosome caspase-3 activity | inhibition, % at 20 µM | hit rate 0.71% among 330,000 | AID 489030, 2010; active = inhibition of at least 40% at 20 µM;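 note: plate controls were DMSO wells for no effect and DEVD-CHO caspase inhibitor wells for full effect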
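Material: cell-free apoptosome with Apaf-1, procaspase-3 and caspase-9; Buffer or medium: Hepes pH 7.5 with detergent and BSA; Reagent: cytochrome c trigger plus (Z-DEVD)2-Rh110 caspase-3 substrate; Times: compound with Apaf-1, dATP, procaspase-3 30 min, then 50 min reaction, room temperature; Technique: Rh110 fluorescence intensity.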
PP5 primary: PP5 phosphatase inhibitors, primary screen, biochemical, fluorescence. purified PP5c, OMFP substrate fluorescence. hit rate 0.18% among 320,000. Serine/threonine-protein phosphatase 5 (Homo sapiens), P53041. inhibition, % at 6.7 µM. AID 1987, 2009;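 active = inhibition above the campaign's mean inhibition across all tested compounds plus 3 SD, cut at about 9.5% in these data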;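 note: 0% = DMSO only and 100% = 100 µM cantharidin control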
Fh CTSL1 inh: Fasciola hepatica cathepsin L1 inhibitors, primary screen, counter-screen for PFM18AAP inhibitor project, biochemical, QFRET, fluorogenic peptide substrate; recombinant F. hepatica cathepsin L1, Z-Leu-Arg-MCA fluorescence; inhibition, % at 5.96 µM; hit rate 0.49% among 300,000; AID 1906, 2009;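 active = inhibition above the mean of all tested compounds plus 3 SD, set per screening campaign, cut at about 17% in these data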;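 note: 0% = plate median of test compound wells and 100% = 1 µM Z-Phe-Ala-diazomethylketone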
UCH37 reconfirm: retest of human UCH37 deubiquitinase inhibitors, confirmation, biochemical, Ub-AMC cleavage rate, fluorescence. shares compounds with UCH37 DUB inh. Proteasome-bound UCH37. inhibition, % at 20 µM. hit rate 27% among 480. AID 624100, 2012;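 active = average inhibition over replicates above about 50%, so the earlier screening hit is confirmed, limit read from the data; inactive = the rest, counted as false positives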;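 note: based on cleavage rate fitted by regression over a 30 min kinetic read; 0% = proteasome plus Ub-AMC and 100% = Ub-AMC without proteasome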
* hit, by the source's call; i = inactive; . = no result given.

SMILES | GSTO1 inh | PAD4 inh | UCH37 DUB inh | Apaf1 inhib | PP5 primary | Fh CTSL1 inh | UCH37 reconfirm
COc1cc(NCCCCCCN)c2ncccc2c1OC | . | . | 69* | . | . | . | 70*
N#CC1=C(N)NC(=S)C(C(N)=O)C1c1ccc([N+](=O)[O-])cc1 (configuration not stated) | 7 | 1 | 7 | -14 | 2 | 4 | .
COc1ccc(OC)c(C=NNC(=O)C(O)c2ccccc2)c1 (configuration not stated) | . | . | i | . | . | . | .
COc1cc(OC)c(OC)cc1C=NNC(=O)c1cnccn1 | . | . | 41* | . | . | . | 27
O=C(O)c1cccc(S(=O)(=O)Nc2ccc3[nH]c(=O)[nH]c3c2)c1 | -37 | -10 | 3 | 26 | 3 | 4 | .
Cc1ccccc1NS(=O)(=O)c1cc(C(=O)NCCC2=CCCCC2)ccc1Cl | -3 | -1 | 55* | 6 | 3 | -1 | 47
CN(C)c1ccc(C(C(=O)NC2CCCCC2)N(Cc2ccco2)C(=O)c2snc(C(N)=O)c2N)cc1 (configuration not stated) | 3 | -3 | 68* | 14 | 3 | -3 | -21
